Results on 12 compounds are retold here after ChEMBL document CHEMBL1156629, “Synthesis and discovery of high affinity folate receptor-specific glycinamide ribonucleotide formyltransferase inhibitors with antitumor activity” (J Med Chem, 2008).

Active and inactive are the calls of the source. The rule behind the calls is not given here.

Experiment [1] is described as follows: Antiproliferative activity against human FRalpha expressing Chinese hamster RT16 cells in presence of folic acid. The conditions noted are these: Cricetulus griseus.
For experiment [2], the system named is KB. Nature of the experiment: Antiproliferative activity against human RFC and FRalpha expressing human KB cells in presence of folic acid.
For experiment [3], the system named is KB. Nature of the experiment: cells. The conditions noted are these: Homo sapiens.
Experiment [4] deals with T1, Reduced folate transporter (Homo sapiens) (UniProt P41440).
T1 sequence (whole entry): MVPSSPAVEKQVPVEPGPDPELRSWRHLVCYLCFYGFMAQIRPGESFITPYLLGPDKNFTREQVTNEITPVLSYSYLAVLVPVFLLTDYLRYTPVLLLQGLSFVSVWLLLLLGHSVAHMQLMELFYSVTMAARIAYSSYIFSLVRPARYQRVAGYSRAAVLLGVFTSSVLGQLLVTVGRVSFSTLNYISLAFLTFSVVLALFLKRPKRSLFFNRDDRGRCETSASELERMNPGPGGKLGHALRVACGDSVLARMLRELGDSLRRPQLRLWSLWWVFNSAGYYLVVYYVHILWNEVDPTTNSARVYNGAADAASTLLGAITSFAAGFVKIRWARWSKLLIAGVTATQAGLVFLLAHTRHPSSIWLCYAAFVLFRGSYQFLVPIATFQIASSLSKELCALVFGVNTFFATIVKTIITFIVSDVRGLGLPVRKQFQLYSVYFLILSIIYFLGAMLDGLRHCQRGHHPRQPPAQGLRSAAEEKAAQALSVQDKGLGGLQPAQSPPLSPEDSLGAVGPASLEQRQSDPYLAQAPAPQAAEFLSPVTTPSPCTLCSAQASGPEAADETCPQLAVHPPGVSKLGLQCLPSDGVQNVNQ
Nature of the experiment: Inhibition of human RFC-mediated [3H]MTX transport in Chinese hamster PC43-10 cells at 10 uM. It is filed as cell-based.

The nature of experiment [5]: Antiproliferative activity against human RFC expressing Chinese hamster PC43-10 cells. The conditions noted are these: Cricetulus griseus.
A further experiment concerns R2. The experiment in a line: Antiproliferative activity against human RFC expressing Chinese hamster R2 cells.
Experiment [6] in a line: Antiproliferative activity against human FRbeta expressing Chinese hamster D4 cells in presence of folic acid. The conditions noted are these: Cricetulus griseus.
Experiment [7] concerns IGROV-1. Nature of the experiment: Antiproliferative activity against human RFC and FRalpha expressing human IGROV1 cells in presence of folic acid.
The target of experiment [8] is T1, Reduced folate transporter (Homo sapiens). Nature of the experiment: Inhibition of human RFC-mediated [3H]MTX transport expressed in Chinese hamster PC43-10 cells. The class given is cell-based. On the set-up: concentration or dose not given beside the values. The conditions noted are these: concentration not given here.
Experiment [9] has as its target Folate receptor alpha (Homo sapiens) (UniProt P15328). Nature of the experiment: Displacement of [3H]folic acid from human FRalpha in Chinese hamster RT16 cells. The class given is cell-based. In outline:
(§1)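 Cells were acid-stripped (pH 3.5 acetate buffer) and washed in ice-cold HEPES-buffered saline, pH 7.4. They were then incubated 15 min at 0°C with 50 nM [3H]folic acid (0.5 Ci/mmol) and a range of unlabeled ligand concentrations. Bound label was normalized to Lowry protein. […] Mean of 3 experiments.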
A general note: Loss of bound radioactivity is the signal in a displacement assay; it reports binding, not function.

The target of experiment [10] is Folate receptor beta (Homo sapiens) (UniProt P14207). The experiment in a line: Displacement of [3H]folic acid from human FRbeta in Chinese hamster D4 cells. The class given is cell-based. The method, boiled down: as §1
For experiment [11], the target named is T2, Trifunctional purine biosynthetic protein adenosine-3 (Mus musculus, UniProt Q64737).
T2 sequence (Q64737 whole entry): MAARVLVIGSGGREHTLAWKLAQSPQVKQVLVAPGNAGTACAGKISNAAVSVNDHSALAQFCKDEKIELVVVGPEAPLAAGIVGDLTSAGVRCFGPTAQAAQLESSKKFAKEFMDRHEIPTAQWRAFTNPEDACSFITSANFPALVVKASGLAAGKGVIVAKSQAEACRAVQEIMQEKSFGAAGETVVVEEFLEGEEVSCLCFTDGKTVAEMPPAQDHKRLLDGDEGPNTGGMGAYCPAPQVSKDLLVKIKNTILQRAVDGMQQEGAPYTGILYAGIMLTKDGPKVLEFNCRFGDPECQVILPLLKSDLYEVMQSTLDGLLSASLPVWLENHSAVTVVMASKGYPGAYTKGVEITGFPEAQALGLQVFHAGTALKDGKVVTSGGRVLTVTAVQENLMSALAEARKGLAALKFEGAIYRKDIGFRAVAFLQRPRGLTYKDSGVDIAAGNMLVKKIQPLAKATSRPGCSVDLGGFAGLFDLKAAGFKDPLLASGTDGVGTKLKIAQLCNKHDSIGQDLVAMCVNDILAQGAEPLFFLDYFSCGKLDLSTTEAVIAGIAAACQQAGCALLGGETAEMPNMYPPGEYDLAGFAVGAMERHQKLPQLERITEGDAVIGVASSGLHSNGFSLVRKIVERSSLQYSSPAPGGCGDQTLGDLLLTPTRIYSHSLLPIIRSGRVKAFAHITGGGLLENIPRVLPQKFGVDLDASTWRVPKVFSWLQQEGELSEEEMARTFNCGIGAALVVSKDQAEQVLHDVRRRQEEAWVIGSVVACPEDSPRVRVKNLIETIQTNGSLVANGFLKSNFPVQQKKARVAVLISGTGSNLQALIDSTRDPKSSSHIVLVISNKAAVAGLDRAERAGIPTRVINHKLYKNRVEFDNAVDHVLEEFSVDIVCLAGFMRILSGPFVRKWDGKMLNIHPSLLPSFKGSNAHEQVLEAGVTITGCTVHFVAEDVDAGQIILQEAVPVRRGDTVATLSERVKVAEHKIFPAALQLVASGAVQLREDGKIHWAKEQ
The experiment in a line: Inhibition of mouse recombinant GARFTase.

Experiment [12] concerns IGROV-1. Nature of the experiment: Antiproliferative activity against human RFC and FRalpha expressing human IGROV1 cells.
The target in experiment [13] is T3, Trifunctional purine biosynthetic protein adenosine-3 (Homo sapiens, UniProt P22102).
T3 sequence (P22102 whole entry): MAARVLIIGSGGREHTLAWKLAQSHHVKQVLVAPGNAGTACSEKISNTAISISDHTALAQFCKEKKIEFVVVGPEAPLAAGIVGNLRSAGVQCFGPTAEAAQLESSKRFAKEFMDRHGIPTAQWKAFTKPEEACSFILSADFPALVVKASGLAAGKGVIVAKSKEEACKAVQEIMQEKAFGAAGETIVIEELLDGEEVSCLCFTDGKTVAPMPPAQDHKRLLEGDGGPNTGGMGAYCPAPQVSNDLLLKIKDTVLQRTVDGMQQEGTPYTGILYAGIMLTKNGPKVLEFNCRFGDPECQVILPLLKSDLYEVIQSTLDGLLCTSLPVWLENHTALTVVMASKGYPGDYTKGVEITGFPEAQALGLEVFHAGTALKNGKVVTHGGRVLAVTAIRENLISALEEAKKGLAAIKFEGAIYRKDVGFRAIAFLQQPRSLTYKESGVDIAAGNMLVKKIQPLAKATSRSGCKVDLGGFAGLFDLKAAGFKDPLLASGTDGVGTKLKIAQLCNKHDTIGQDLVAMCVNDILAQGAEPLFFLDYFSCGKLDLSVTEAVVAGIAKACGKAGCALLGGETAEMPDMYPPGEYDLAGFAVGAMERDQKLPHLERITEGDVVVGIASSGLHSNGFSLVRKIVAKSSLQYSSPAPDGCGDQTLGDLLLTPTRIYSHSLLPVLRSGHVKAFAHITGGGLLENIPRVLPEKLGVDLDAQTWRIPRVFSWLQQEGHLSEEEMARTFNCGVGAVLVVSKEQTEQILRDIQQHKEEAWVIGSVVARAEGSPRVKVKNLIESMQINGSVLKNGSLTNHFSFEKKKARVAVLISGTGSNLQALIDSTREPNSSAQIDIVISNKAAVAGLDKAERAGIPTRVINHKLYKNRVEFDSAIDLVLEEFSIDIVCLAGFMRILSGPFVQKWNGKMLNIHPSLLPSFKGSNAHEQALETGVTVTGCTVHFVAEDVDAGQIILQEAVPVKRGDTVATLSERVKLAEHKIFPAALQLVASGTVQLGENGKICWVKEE

Experiment [14] can be described thus: cells. The conditions noted are these: Cricetulus griseus, RT16.
Experiment [15] in a line: cells. The following applies: Cricetulus griseus, D4.
The subject of experiment [16] is KB. Nature of the experiment: cells. The following applies: Homo sapiens, read-out: INH.

Chain of Folate receptor alpha (Homo sapiens) (P15328 25-234 limits assumed): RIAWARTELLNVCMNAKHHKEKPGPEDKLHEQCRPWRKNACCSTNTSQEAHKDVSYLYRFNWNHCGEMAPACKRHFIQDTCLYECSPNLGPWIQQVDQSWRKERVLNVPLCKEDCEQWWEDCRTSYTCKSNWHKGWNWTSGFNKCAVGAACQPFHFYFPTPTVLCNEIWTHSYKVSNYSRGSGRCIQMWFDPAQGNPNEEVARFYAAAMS
Chain of Folate receptor beta (Homo sapiens) (P14207 17-230 limits assumed): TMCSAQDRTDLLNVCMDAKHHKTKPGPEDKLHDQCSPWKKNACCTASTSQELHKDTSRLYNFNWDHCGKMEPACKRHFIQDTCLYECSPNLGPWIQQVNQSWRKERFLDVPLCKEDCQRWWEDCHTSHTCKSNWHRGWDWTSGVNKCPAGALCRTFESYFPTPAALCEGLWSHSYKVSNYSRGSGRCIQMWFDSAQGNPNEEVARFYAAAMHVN

For orientation: IC50 means the concentration at which inhibition is half-maximal. For `Nc1nc2ccc3ccc(CNc4ccc5c(c4)CN([C@@H](CCC(=O)O)C(=O)O)C5=O)cc3c2c(=O)[nH]1`, the IC50 in [1] was > 1000 nM; in the experiment with KB [2] it was 32 nM; in the experiment on KB [3] it was 5.8 nM.

Take `Nc1nc(=O)c2c([nH]1)NCC(CNc1ccc(C(=O)N[C@@H](CCC(=O)O)C(=O)O)cc1)N2C=O` (stereo partly specified): the inhibition in [4] was 60%.

For `Nc1nc2[nH]c(CCCc3ccc(C(=O)N[C@@H](CCC(=O)O)C(=O)O)cc3)cc2c(=O)[nH]1`, the IC50 in [5] is 304 nM; with R2, 448 nM; in [1] it was > 1000 nM; in [6] it was > 1000 nM; in the experiment with KB [2], > 1000 nM; in the experiment with IGROV-1 [7], > 1000 nM. Moreover, in experiment [11], the IC50 is 2440 nM. For the same compound, in [8], the inhibition was < 20%. In addition, the result in [9] and in experiment [10] was Active.

In experiment [4], `CN(Cc1cnc2nc(N)nc(N)c2n1)c1ccc(C(=O)N[C@@H](CCC(=O)O)C(=O)O)cc1` [METHOTREXATE] returned an inhibition of 60%.

Turning to `Nc1nc2[nH]c(Cc3ccc(C(=O)N[C@@H](CCC(=O)O)C(=O)O)cc3)cc2c(=O)[nH]1`, the concentration for half-maximal inhibition (IC50) (in experiment [5]; in the experiment with R2; in experiment [1]; in experiment [6]; in the experiment with KB [2]; in the experiment with IGROV-1 [12]) was > 1000 nM each time. Besides, the IC50 in the experiment with IGROV-1 [7] is > 1000 nM; in [11] it was > 20000 nM; in [13], > 1000 nM; in “cells [14]” it was > 1000 nM; in “cells [15]” it was > 1000 nM; in the experiment on KB [3] it was > 1000 nM. The inhibition in experiment [8] was < 20%.

For the compound `Nc1nc2c(c(=O)[nH]1)C[C@@H](CCc1ccc(C(=O)N[C@@H](CCC(=O)O)C(=O)O)cc1)CN2` [LOMETREXOL], the IC50 in [1] is 188 nM; in experiment [6] it was 275 nM. Further, the inhibition in experiment [4] came out at 60%.

As to `Cc1nc(=O)c2cc(CN(C)c3ccc(C(=O)N[C@@H](CCC(=O)O)C(=O)O)s3)ccc2[nH]1` [RALTITREXED], in the experiment on KB [16], the inhibition at 1 µM is > 99%.

On to `Nc1nc2[nH]c(CCCCc3ccc(C(=O)N[C@@H](CCC(=O)O)C(=O)O)cc3)cc2c(=O)[nH]1`, for which the IC50 was > 1000 nM in experiment [5]; > 1000 nM in the experiment with R2; > 1000 nM in experiment [1]; > 1000 nM in the experiment with KB [2]; > 1000 nM in the experiment on IGROV-1 [7]; 150 nM in experiment [11]. In experiment [8], the inhibition is < 20%. Moreover, the result in experiment [9] and in experiment [10] was Active. In addition, in the experiment with KB [16], the inhibition at 1 µM is > 97%.

As for `Nc1nc2[nH]cc(CCc3ccc(C(=O)N[C@@H](CCC(=O)O)C(=O)O)cc3)c2c(=O)[nH]1` [PEMETREXED], in the experiment with IGROV-1 [7], the IC50 was 200 nM. This compound showed an inhibition in experiment [4] of 60%.

Take `COc1cc(NCc2ccc3nc(N)nc(N)c3c2C)cc(OC)c1OC` [TRIMETREXATE]: the IC50 in experiment [6] turned out to be 6.1 nM; in the experiment on IGROV-1 [7], 8.6 nM.

Regarding `Nc1nc2[nH]c(CCCCCc3ccc(C(=O)N[C@@H](CCC(=O)O)C(=O)O)cc3)cc2c(=O)[nH]1`, the concentration for half-maximal inhibition (IC50) (in experiment [5]; in the experiment on R2; in experiment [1]; in experiment [6]; in the experiment on KB [2]; in the experiment with IGROV-1 [7]) was > 1000 nM throughout. Moreover, the IC50 in [11] turned out to be 2260 nM; in [13] it was 7.2 nM. The inhibition in experiment [8] is < 20%. Besides, the outcome in experiment [9] and in [10] was Active.

Regarding `Nc1nc2[nH]c(CCCCCCc3ccc(C(=O)N[C@@H](CCC(=O)O)C(=O)O)cc3)cc2c(=O)[nH]1`, the IC50 in experiment [5] is > 1000 nM; in the experiment with R2, > 1000 nM; in [1], > 1000 nM; in experiment [6] it was > 1000 nM; in the experiment with KB [2] it was > 1000 nM; in the experiment on IGROV-1 [12], 309 nM. Further, the IC50 was > 1000 nM in the experiment with IGROV-1 [7]; 2510 nM in experiment [11]; 8.6 nM in experiment [13]; 162 nM in “cells [14]”; 198 nM in the experiment “cells [15]”. Further, in experiment [8], the inhibition is < 20%. Besides, the result in experiment [9] and in experiment [10] was Active.
